B2AR ag – activates human beta-2 adrenergic receptor causing internalization; response, % (concentration not given with the values); 0.43% of 340,000 active; Am2.2-beta2AR cells, FAP receptor internalization, flow cytometry; P07550; AID 504454;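 active = response above a set limit, near 3 SD of response in nonfluorescent compounds, cut at about 42% in these data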
Arrestin-AP2 inh – inhibitors of human beta-arrestin and AP2 interaction. FITC-arrestin peptide / GST-AP2 beads, flow cytometry; AP2 beta2 appendage carries R879A mutation. inhibition, % at 10 µM. 0.31% of 340,000 active. AID 504490;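 active = inhibition above a set limit, near 3 SD of compounds lacking own fluorescence, cut at about 54% in these data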;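 note: plate controls were DMSO wells for no effect and 5 µM unlabelled arrestin peptide for full effect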
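Measured by: flow cytometry, FL1 (488/535 nm); Material: AP2 appendage R879A on GSH beads; Evaluation: percent response; Timing: pre-incubation 12 min, peptide binding 1 h, room temperature; Also added: 50 nM FITC-arrestin peptide; Medium: PBS with 0.05% Tween 20 and 0.1% BSA.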
GRK2 aptamer HTS – human GRK2 inhibition via aptamer displacement | P25098 | bead flow cytometry, FAM-aptamer displacement from GRK2 | inhibition of aptamer binding, % at 10 µM | 0.59% of 330,000 active | AID 488847;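 active = inhibition of aptamer binding above 40%, roughly 3 SD of noise, on plates passing a quality check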;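 note: median bead fluorescence of bound FAM aptamer so fluorescent compounds give negative values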
Target sequence (P25098 whole entry, looked up): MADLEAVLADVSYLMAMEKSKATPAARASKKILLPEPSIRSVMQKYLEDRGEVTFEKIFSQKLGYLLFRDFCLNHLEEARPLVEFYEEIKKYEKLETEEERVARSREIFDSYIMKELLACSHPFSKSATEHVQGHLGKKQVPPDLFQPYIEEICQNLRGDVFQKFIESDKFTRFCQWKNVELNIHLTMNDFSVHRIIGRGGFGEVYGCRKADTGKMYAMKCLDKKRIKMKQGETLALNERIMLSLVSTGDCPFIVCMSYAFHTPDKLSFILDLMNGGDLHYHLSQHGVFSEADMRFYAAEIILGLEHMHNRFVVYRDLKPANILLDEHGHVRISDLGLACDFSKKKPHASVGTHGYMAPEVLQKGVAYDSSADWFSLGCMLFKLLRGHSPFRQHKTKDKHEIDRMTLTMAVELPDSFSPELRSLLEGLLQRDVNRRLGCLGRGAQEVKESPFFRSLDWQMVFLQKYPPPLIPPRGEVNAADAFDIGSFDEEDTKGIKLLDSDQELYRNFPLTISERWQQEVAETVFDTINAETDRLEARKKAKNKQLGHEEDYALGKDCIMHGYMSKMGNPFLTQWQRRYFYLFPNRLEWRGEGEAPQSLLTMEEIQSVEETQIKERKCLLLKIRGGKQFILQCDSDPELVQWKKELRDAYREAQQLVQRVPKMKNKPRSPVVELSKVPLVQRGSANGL
Lipid droplet – modulators of hepatic lipid droplet formation. 0.4% of 240,000 active. AID 1656. inhibition, % at 6.5 µM. AML12 mouse hepatocytes, oleate lipid droplets, BODIPY imaging;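 active = lipid droplet intensity inhibited by at least 50%, with more than 500 cells counted; inconclusive = wells with under 300 cells, treated as cytotoxic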
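Assay system: AML12 mouse liver cells | Compound dosing: One dose, 6.5 µM compound | Read-out basis: Droplet intensity reduction, % inhibition | Measured by: Fluorescence imaging, 20x objective, two fields per well | Schedule: Overnight treatment with compound plus oleate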
NTR1 ag – NTR1 (human) agonism; 0.17% of 330,000 active; NTR1-U2OS beta-arrestin-GFP spot imaging, agonist mode; activation, % at 20 µM; P30989;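 active = activation at or above 40% of the spot to cytoplasm intensity ratio, with at least 20 cells analyzed; inconclusive = wells under 20 cells, flagged as cytotoxic or low count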;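 note: 0% = DMSO without peptide and 100% = 100 nM NTR1 peptide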
H9c2 TAG inh – reduces triacylglycerol accumulation in H9c2 cells | Nile Red lipid (TAG) fluorescence; cells loaded with 200 µM oleic acid | inhibition, % at 12.5 µM | 0.66% of 230,000 active;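 active = pattern-corrected inhibition of lipid staining of at least 50% with the nuclear-stain viability signal not falling by more than 50%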;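 note: 0% = DMSO wells and 100% = triacsin C control wells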
* marks the source's active call; other numbers are inactive results; ? = inconclusive; / = no result given. Hits are enriched below; roughly 2% of the tested compounds scored in any of these assays.

SMILES	B2AR ag	Arrestin-AP2 inh	GRK2 aptamer HTS	Lipid droplet	NTR1 ag	H9c2 TAG inh
CC1(c2cc([N+](=O)[O-])cc([N+](=O)[O-])c2)CC(C)(C)N(C(=O)c2ccccc2)c2ccccc21 (configuration not stated)	6	21	0	/	2	91*
COc1ccc(C2=NN(CN3C(=O)C(=O)c4ccccc43)C(c3cccc([N+](=O)[O-])c3)C2)cc1 (configuration not stated)	8	-8	1	12	1	-7
COc1ccc(NC(=O)c2cc(-c3ccc(C)cc3)on2)cc1OC	8	2	0	-12	0	7
CCOc1cc(/C=C\[N+](=O)[O-])ccc1OCC(=O)N1CCOCC1	67*	-22	0	2	20	42
Cc1ccc(SSc2cc(C)ccc2N)c(N)c1	32	17	0	/	3	11
Cc1ccc(CSc2nnc(SCC(=O)N/N=C/C=C/c3ccco3)s2)cc1	0	5	83*	-1	4	-10
Brc1ccc(C2Nc3cccc4cccc(c34)N2)o1	4	54*	2	/	1	/
O=S(=O)(c1ccc(Cl)cc1)N1CCN(Cc2ccc(O)c3ncccc23)CC1	3	6	0	-25	1	53*
O=C(COc1cc2oc(=O)c3c(c2cc1Cl)CCC3)NCCCN1CCCC1=O	-3	-6	2	6	-2	/
Cc1ccc(OCC(=O)NC(=S)Nc2ccc(S(=O)(=O)Nc3cc(C)on3)cc2)c(Br)c1	13	-2	5	-1	1	-3
COc1ccc(C(=O)/C(C#N)=N/Nc2ccc([N+](=O)[O-])cc2)cc1	46*	3	0	-268	6	36
CSc1c(CC(=O)Nc2ccccc2Cl)n(Cc2ccccc2)c2ccccc12	5	3	3	/	1	48
CN(C)/C=N/NC(=O)C1Cc2c(ccc3ccccc23)O1 (configuration not stated)	-6	-18	2	/	-1	/
O=C(O)C1Nc2c(Cl)cc(Cl)cc2C2C=CCC12 (configuration not stated)	7	-11	72*	13	/	5
O=C(NC1CCCC1)C(c1cc2c(cc1[N+](=O)[O-])OCO2)N1CCCC1 (configuration not stated)	-6	17	0	3	0	5
Cc1ncc([N+](=O)[O-])n1Cc1ccc(Br)cc1	-2	4	1	10	0	/
CCc1cc(CNC(=O)c2ccc(OC3CCN(CCc4ccccc4)CC3)cc2)on1	-7	-11	49*	3	0	/
Cc1c(OCC(=O)NCC(O)c2ccccc2)ccc2c(-c3ccccc3)cc(=O)oc12 (configuration not stated)	6	15	0	-2	8	/
O=C(CSc1n[nH]c(-c2ccncc2)n1)Nc1ccccc1Cl	2	-17	0	/	-1	-4
Cc1cccc(Nc2ncnc(N)c2[N+](=O)[O-])n1	2	1	3	2	2	3
Cc1nn(-c2ccccc2)c(C)c1NC(=O)COC(=O)c1ccc(Cl)c(S(N)(=O)=O)c1	-6	-8	0	/	0	-3
Cc1cc(Cl)n2c(nc3ccccc32)c1C#N	99*	6	/	?	/	11
O=C(c1ccc2c(c1)[nH]c(=S)n1c3ccccc3nc21)N1CCN(c2ncccn2)CC1	62*	-11	1	-3	-2	5
COc1cc(/C=C2\CCC/C(=C\c3ccc(O)c(OC)c3)C2=O)ccc1O	43*	0	0	10	56*	/
O=C1COc2ccc(C(=O)CSc3ccccc3C(=O)O)cc2N1	0	3	1	16	2	6
SMILES	B2AR ag	Arrestin-AP2 inh	GRK2 aptamer HTS	Lipid droplet	NTR1 ag	H9c2 TAG inh
Nc1cccc(C(=O)OCC(=O)Nc2cccc3c2C(=O)c2ccccc2C3=O)c1	16	34	0	24	8	23
CC1CCN(C(=O)CSCC(=O)Nc2nc(-c3cccs3)cs2)CC1	4	-1	1	47	2	10
Cc1cc(C)cc(NC(=O)C(OC(=O)c2ccc(NC(=O)CC#N)cc2)c2ccccc2)c1 (configuration not stated)	7	-13	0	/	5	-16
Cc1ccc(-n2nc3c(=O)n(C(C)C(=O)NC4CC4)nc(C)c3c2C)cc1 (configuration not stated)	9	44	2	-2	-2	/
N#C/C(=C\c1c(Cl)cccc1Cl)c1nc2ccccc2[nH]1	56*	9	4	4	1	/
Cc1cccc(C(=O)O/N=C(\N)c2ccc(Br)cc2)c1	-6	-3	2	5	0	/
Cc1nnc(NC(=O)CSc2nccn2Cc2ccc(F)cc2)s1	1	3	42*	-3	0	8
O=C(c1ccc(Br)cc1)c1cc([N+](=O)[O-])ccc1N1CCCCC1	34	5	0	/	-1	59*
COc1ccc(Cl)cc1C(=O)NNC(=O)c1[nH]c(C)c(C(C)=O)c1C	2	3	3	/	3	10
CC(C)(C)c1ccc(Cn2c(=N)n(CC(O)c3ccco3)c3ccccc32)cc1 (configuration not stated)	10	11	0	-16	8	107*
COC(=O)c1ccc(NC(=O)c2ccc(NC(=O)c3ccco3)cc2)cc1	3	0	83*	-10	1	27
COc1ccc2c(c1)C(=NNC(=O)c1ccccn1)c1cc(OC)ccc1-2	43*	-10	0	7	0	85
O=C(NC1CCCCCC1)c1ccc(Cl)c(S(=O)(=O)N2CCOCC2)c1	-4	2	2	4	0	/
CS(=O)(=O)c1cc([N+](=O)[O-])c(Sc2nc3ccccc3[nH]2)c([N+](=O)[O-])c1	63*	45	2	18	31	/
COc1cc2c(cc1OC)CN(c1ccc(C(N)=O)cc1[N+](=O)[O-])CC2	10	7	0	-31	-1	/
Clc1ccc(C2=Nn3c(nnc3-c3n[nH]c4c3CCC4)SC2)cc1	3	-1	0	/	2	55*
C[C@@H]1CN([C@@H](C)CO)C(=O)CCCn2nncc2CO[C@@H]1CN(C)S(=O)(=O)c1ccc(C#N)cc1	/	/	/	/	/	-6
Clc1ccc2c(N/N=C/c3ccc(Br)cc3)ccnc2c1	61*	-6	2	12	/	21
COc1ccccc1CC(=O)N(Cc1ccccc1)c1ccc(C)cc1	-3	1	7	-24	3	-11

Screening results (PubChem)
